# Measurements published in ChEMBL document CHEMBL2169868, “Flavone-based novel antidiabetic and antidyslipidemic agents” (J Med Chem, 2012).
# Experiments:
# [1] = Elimination half life in Sprague-Dawley rat at 2.5 mg/kg, iv by LC-MS/MS method; type: ADME, organism-based; parameters: dose 2.5 mg/kg, route intravenous; details: in vivo, read-out: beta t1/2 (converted)
# Outline: (§1)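 Male Sprague−Dawley rats given a single 2.5 mg/kg iv dose; one formulation was DMF/PG/water (2:4:4), 0.2 μ filtered. Blood drawn from 0.08 to 48 h. Plasma assayed by LC-MS/MS with linear range 0.78−400 ng/mL.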
# [2] = test system: Syrian golden hamster; experiment: Antidyslipidemic activity in high fructose and high-fat diet fed dyslipidemic Syrian golden hamster model assessed as reduction in cholesterol level at 100 mg/kg/day, po for 7 days; type: functional, Mesocricetus auratus; parameters: scale not given: the % may be the effect or the level left
# Outline: (§2)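 Syrian golden hamsters fed high-fructose high-fat diet; oral dosing in 1% gum acacia at 10, 30, 100 mg/kg (or 25 mg/kg) for 7 days, sham control given vehicle; plasma TG, cholesterol, LDL-C, HDL-C, glycerol and NEFA (kits), lipoprotein lipase activity and body weight; % change versus HFD control, six hamsters per group.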
# [3] = Plasma clearance in Sprague-Dawley rat at 2.5 mg/kg, iv by LC-MS/MS method; type: ADME, organism-based; parameters: dose 2.5 mg/kg, route intravenous; outline: as §1
# [4] = test system: Syrian golden hamster; experiment: Antidyslipidemic activity in high fructose and high-fat diet fed dyslipidemic Syrian golden hamster model assessed as increase in lipoprotein lipase level at 10 mg/kg/day, po for 7 day, po; type: functional, Mesocricetus auratus; outline: as §2
# [5] = test system: Mus musculus; experiment: Antidyslipidemic activity in diabetic C57BL/KsJ db/db mouse model assessed as reduction in plasma cholesterol level at 25 mg/kg, po qd for 10 days; type: functional; parameters: scale not given: the % may be the effect or the level left
# Outline: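 db/db mice (blood glucose 200−350, TG 170−250, cholesterol 170−250, HDL-C 32−40 mg/dL) dosed orally at 25 mg/kg daily for 10 days; retro-orbital blood taken on day 11 for plasma TG, cholesterol and HDL-C (and HDL-C/CHOL ratio); mean % change versus vehicle control, 5 mice per group; Student t test.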
# [6] = test system: Syrian golden hamster; experiment: Antidyslipidemic activity in high fructose and high-fat diet fed dyslipidemic Syrian golden hamster model assessed as reduction in LDL-cholesterol level at 30 mg/kg/day, po for 7 day, po; type: functional, Mesocricetus auratus; parameters: scale not given: the % may be the effect or the level left; outline: as §2
# [7] = test system: Syrian golden hamster; experiment: Antidyslipidemic activity in high fructose and high-fat diet fed dyslipidemic Syrian golden hamster model assessed as reduction in LDL-cholesterol level at 25 mg/kg/day for 7 days; type: functional, Mesocricetus auratus; parameters: scale not given: the % may be the effect or the level left; outline: as §2
# [8] = Elimination half life in Sprague-Dawley rat at 25 mg/kg, po by LC-MS/MS method; type: ADME, organism-based; parameters: dose 25 mg/kg, route oral; details: in vivo, read-out: beta t1/2 (converted)
# Outline: (§3)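 Male Sprague−Dawley rats given a single 25 mg/kg oral dose (aqueous 0.5% methyl cellulose suspension for one compound). Blood drawn from 0.08 to 48 h. LC-MS/MS, linear range 0.78−400 ng/mL.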
# [9] = test system: Mus musculus; experiment: Antidiabetic activity in diabetic C57BL/KsJ db/db mouse model assessed as reduction in postprandial glucose level in hyperglycemia at 50 mg/kg, po measured 2 hrs post dose; parameters: scale not given: the % may be the effect or the level left
# [10] = test system: Rattus norvegicus; experiment: Volume of distribution in Sprague-Dawley rat at 25 mg/kg, po by LC-MS/MS method; type: ADME, organism-based; parameters: dose 25 mg/kg, route oral; details: in vivo; outline: as §3
# [11] = test system: Syrian golden hamster; experiment: Antidyslipidemic activity in high fructose and high-fat diet fed dyslipidemic Syrian golden hamster model assessed as increase in HDL-cholesterol level at 10 mg/kg/day, po for 7 day, po; type: functional, Mesocricetus auratus; outline: as §2
# [12] = test system: Mus musculus; experiment: Reduction in body weight in diabetic C57BL/KsJ db/db mouse model in hyperglycemia at 25 mg/kg, po qd for 10 days relative to untreated control; type: functional; parameters: scale not given: the % may be the effect or the level left
# Outline: (§4)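 db/db mice (C57BL/KsJ, 12−18 weeks, 40−50 g, glucose 200−350 mg/dL), housed at 23 ± 2.0 °C on a 12 h light cycle. Oral dosing daily for 10 days. Blood glucose checked each morning through day 9. Body weight recorded daily from day 1 to day 10. Mean % change versus vehicle, 5 mice per group; Student t test.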
# [13] = Cmax in Sprague-Dawley rat at 25 mg/kg, po by LC-MS/MS method; type: ADME, organism-based; parameters: dose 25 mg/kg, route oral; details: in vivo; outline: as §3
# [14] = test system: Syrian golden hamster; experiment: Antidyslipidemic activity in high fructose and high-fat diet fed dyslipidemic Syrian golden hamster model assessed as reduction in cholesterol level at 25 mg/kg/day for 7 days; type: functional, Mesocricetus auratus; parameters: scale not given: the % may be the effect or the level left
# [15] = test system: Mus musculus; experiment: Antihyperglycemic activity in diabetic C57BL/KsJ db/db mouse model assessed as improvement in glucose tolerance in hyperglycemia at 25 mg/kg, po qd for 10 days; type: functional
# Outline: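 Male/female C57BL/KsJ db/db mice, 12−18 weeks, 40−50 g, selected for glucose 200−350 mg/dL. Oral dosing daily for 10 days. OGTT on day 10 after an overnight fast: compound at −30 min, then 3 g/kg oral glucose at 0 min. Glucose read at 30, 60, 90 and 120 min. AUC taken versus vehicle, 5 mice per group.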
# [16] = test system: Mus musculus; experiment: Antihyperglycemic activity in diabetic C57BL/KsJ db/db mouse model assessed as reduction in hyperglycemia at 25 mg/kg, po qd for 10 days; type: functional; parameters: scale not given: the % may be the effect or the level left; outline: as §4
# [17] = test system: Syrian golden hamster; experiment: Antidyslipidemic activity in high fructose and high-fat diet fed dyslipidemic Syrian golden hamster model assessed as reduction in triglyceride level at 100 mg/kg/day, po for 7 days; type: functional, Mesocricetus auratus; parameters: scale not given: the % may be the effect or the level left
# Outline: (§5)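 HFD-fed Syrian golden hamsters, six per group, fed a high-fructose diet. Oral dosing in 1% gum acacia for 7 days. Sham group received vehicle. Plasma TG was measured and body weight tracked. Results given as % change versus HFD control.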
# [18] = test system: Syrian golden hamster; experiment: Antidyslipidemic activity in high fructose and high-fat diet fed dyslipidemic Syrian golden hamster model assessed as reduction in cholesterol level at 10 to 100 mg/kg/day for 7 days; type: functional, organism-based; details: Mesocricetus auratus; outline: as §2
# [19] = test system: Syrian golden hamster; experiment: Antidyslipidemic activity in high fructose and high-fat diet fed dyslipidemic Syrian golden hamster model assessed as reduction in NEFA level at 100 mg/kg/day, po for 7 days; type: functional, Mesocricetus auratus; parameters: scale not given: the % may be the effect or the level left; outline: as §2
# [20] = test system: Syrian golden hamster; experiment: Antidyslipidemic activity in high fructose and high-fat diet fed dyslipidemic Syrian golden hamster model assessed as reduction in glycerol level at 100 mg/kg/day, po for 7 days; type: functional, Mesocricetus auratus; parameters: scale not given: the % may be the effect or the level left; outline: as §2
# [21] = test system: Mus musculus; experiment: Antidiabetic activity in diabetic C57BL/KsJ db/db mouse model assessed as reduction in postprandial glucose level in hyperglycemia at 3 mg/kg, po measured 2 hrs post dose; type: functional; parameters: scale not given: the % may be the effect or the level left
# Outline: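 db/db mice (C57BL/KsJ, 12−18 weeks, 40−50 g; selected by glucose 200−350 mg/dL) dosed orally daily for 10 consecutive days at 1, 3, 10, 25 or 50 mg/kg; postprandial blood glucose profile recorded on day 6 with food access interrupted; mean % change versus vehicle in 5 animals per group; Student t test.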
# [22] = test system: Syrian golden hamster; experiment: Reduction in body weight in high fructose and high-fat diet fed dyslipidemic Syrian golden hamster model at 100 mg/kg/day, po for 7 days; type: functional, Mesocricetus auratus; parameters: scale not given: the % may be the effect or the level left; outline: as §5
# [23] = test system: Syrian golden hamster; experiment: Antidyslipidemic activity in high fructose and high-fat diet fed dyslipidemic Syrian golden hamster model assessed as increase in HDL-cholesterol level at 100 mg/kg/day, po for 7 days; type: functional, Mesocricetus auratus; outline: as §2
# [24] = test system: Syrian golden hamster; experiment: Antidyslipidemic activity in high fructose and high-fat diet fed dyslipidemic Syrian golden hamster model assessed as increase in lipoprotein lipase level at 100 mg/kg/day, po for 7 days; type: functional, Mesocricetus auratus; outline: as §2
# [25] = test system: Syrian golden hamster; experiment: Antidyslipidemic activity in high fructose and high-fat diet fed dyslipidemic Syrian golden hamster model assessed as reduction in LDL-cholesterol level at 100 mg/kg/day, po for 7 days; type: functional, Mesocricetus auratus; parameters: scale not given: the % may be the effect or the level left; outline: as §2
# [26] = test system: Syrian golden hamster; experiment: Antidyslipidemic activity in high fructose and high-fat diet fed dyslipidemic Syrian golden hamster model assessed as reduction in LDL-cholesterol level at 10 mg/kg/day, po for 7 day, po; type: functional, Mesocricetus auratus; parameters: scale not given: the % may be the effect or the level left; outline: as §2
compound,measurement,setting,value
CC(C)(C)NC[C@H](O)COc1ccc2c(=O)cc(-c3cc(OCc4ccccc4)cc(OCc4ccccc4)c3)oc2c1,half-life,[1],10.1 h
same,Activity,[2],50.7%
same,clearance,[3],62 mL/min/kg
same,Activity,[4],13.2%
same,Activity,[5],30.7%
same,Activity,[6],34.6%
same,Activity,[7],30.1%
same,half-life,[8],19.8 h
same,Activity,[9],39.1%
same,Vd,[10],107.41 L/kg
same,Activity,[11],9.37%
same,Activity,[12],28.2%
same,Cmax,[13],70.3 ng/mL
same,Activity,[14],24.4%
same,Activity,[15],38.8%
same,Activity,[16],55.4%
same,Activity,[17],76.3%
same,Activity,[18],Dose-dependent effect
same,Activity,[19],59.1%
same,Activity,[20],50.5%
same,Activity,[21],22.1%
same,Activity,[22],12.5%
same,Activity,[23],27.9%
same,Activity,[24],69.7%
same,Activity,[25],68.4%
same,Activity,[26],21.1%
